Activity calls are given as the source filed them. The calls are words filed in the database; no cut-off is given here.

By IC50 is commonly meant the concentration that inhibits the measured activity by half.

For one experiment, the system named is HL-60. Nature of the experiment: Inhibition of human HL60 cell proliferation after 72 hrs by trypan blue exclusion assay. It is filed as functional.
Conditions: not given
The gist of the method: (§1)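 HL-60 cells treated 72 h, then counted with trypan blue exclusion. IG50 is the concentration giving 50% inhibition of proliferation. IC50 is the concentration giving 50% loss of viability.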
As to `C[C@H]1[C@@H](OCCOc2ccc(C(=O)/C=C/c3ccc4c(c3)OCO4)cc2)O[C@@H]2O[C@]3(C)CC[C@H]4[C@H](C)CC[C@@H]1[C@@]24OO3`, the IG50 is 0.059 µM.
`C[C@H]1[C@@H](OCCOc2ccc(C(=O)/C=C/c3ccccc3)cc2)O[C@@H]2O[C@]3(C)CC[C@H]4[C@H](C)CC[C@@H]1[C@@]24OO3` returned an IG50 of 0.208 µM.
As for `COc1ccc(/C=C/C(=O)c2ccc(OCCO[C@H]3O[C@@H]4O[C@]5(C)CC[C@H]6[C@H](C)CC[C@@H]([C@H]3C)[C@@]46OO5)cc2)cc1OC`, the IG50 is 0.09 µM.
On the same count and under the same terms, under `COc1cccc(/C=C/C(=O)c2ccc(OCCO[C@H]3O[C@@H]4C[C@]5(C)CC[C@H]6[C@H](C)CC[C@@H]([C@H]3C)[C@@]46OO5)cc2)c1OC` stands 0.079 µM.
In turn, `C[C@H]1[C@@H](OCCOc2ccc(C(=O)/C=C/c3ccccc3Cl)cc2)O[C@@H]2O[C@]3(C)CC[C@H]4[C@H](C)CC[C@@H]1[C@@]24OO3` returned an IG50 of 0.119 µM.
Same read-out and setting: then `C[C@H]1[C@H](OC(=O)COc2ccc(C(=O)/C=C/c3ccc(Cl)cc3)cc2)O[C@@H]2O[C@]3(C)CC[C@H]4[C@H](C)CC[C@@H]1[C@@]24OO3`, with 0.276 µM; and `CCOc1ccc(/C=C/C(=O)c2ccc(OCC(=O)O[C@@H]3O[C@@H]4O[C@]5(C)CC[C@H]6[C@H](C)CC[C@@H]([C@H]3C)[C@@]46OO5)cc2)cc1`, with 0.286 µM; and `C[C@H]1[C@H](OC(=O)COc2ccc(C(=O)/C=C/c3ccc(Br)cc3)cc2)O[C@@H]2O[C@]3(C)CC[C@H]4[C@H](C)CC[C@@H]1[C@@]24OO3`, with 0.314 µM.
Still for that read-out and setting: then `C[C@H]1[C@@H](OCCOc2ccc(C(=O)/C=C/c3ccc(Br)cc3)cc2)O[C@@H]2O[C@]3(C)CC[C@H]4[C@H](C)CC[C@@H]1[C@@]24OO3`, with 0.04 µM.

The test system of another experiment is P388. Nature of the experiment: Growth inhibition of adriamycin-resistant mouse P388 cells after 72 hrs by trypan blue exclusion assay. The class given is functional.
Conditions: not given
`C[C@H]1[C@@H](OCCOc2ccc(C(=O)/C=C/c3ccc4c(c3)OCO4)cc2)O[C@@H]2O[C@]3(C)CC[C@H]4[C@H](C)CC[C@@H]1[C@@]24OO3` returned an IG50 of 0.178 µM.
`C[C@H]1[C@@H](OCCOc2ccc(C(=O)/C=C/c3ccc(Br)cc3)cc2)O[C@@H]2O[C@]3(C)CC[C@H]4[C@H](C)CC[C@@H]1[C@@]24OO3` returned an Activity of 0.155 µM.

Another experiment has as its system HL-60. Nature of the experiment: Cytotoxicity against human HL60 cells after 72 hrs by trypan blue exclusion assay. The class given is functional, cell-based. The settings on record: HL-60, 72 h. The gist of the method:
as §1
Take `C[C@H]1[C@@H](OCCOc2ccc(C(=O)/C=C/c3ccc4c(c3)OCO4)cc2)O[C@@H]2O[C@]3(C)CC[C@H]4[C@H](C)CC[C@@H]1[C@@]24OO3`: 89 nM corresponded to half-maximal inhibition (IC50). That is a double-digit nanomolar value.
As to `C[C@H]1[C@@H](OCCOc2ccc(C(=O)/C=C/c3ccccc3)cc2)O[C@@H]2O[C@]3(C)CC[C@H]4[C@H](C)CC[C@@H]1[C@@]24OO3`, the IC50 is 193 nM. Compared with the last compound, the IC50 is about 2.2-fold higher.
`COc1ccc(/C=C/C(=O)c2ccc(OCCO[C@H]3O[C@@H]4O[C@]5(C)CC[C@H]6[C@H](C)CC[C@@H]([C@H]3C)[C@@]46OO5)cc2)cc1OC` returned an IC50 of 300 nM.
In turn, `COc1cccc(/C=C/C(=O)c2ccc(OCCO[C@H]3O[C@@H]4C[C@]5(C)CC[C@H]6[C@H](C)CC[C@@H]([C@H]3C)[C@@]46OO5)cc2)c1OC` displayed an IC50 of 194 nM.
The same measure, in the same setting: then `C[C@H]1[C@@H](OCCOc2ccc(C(=O)/C=C/c3ccccc3Cl)cc2)O[C@@H]2O[C@]3(C)CC[C@H]4[C@H](C)CC[C@@H]1[C@@]24OO3`, with 136 nM; and `C[C@H]1[C@H](OC(=O)COc2ccc(C(=O)/C=C/c3ccc(Cl)cc3)cc2)O[C@@H]2O[C@]3(C)CC[C@H]4[C@H](C)CC[C@@H]1[C@@]24OO3`, with 537 nM; and `CCOc1ccc(/C=C/C(=O)c2ccc(OCC(=O)O[C@@H]3O[C@@H]4O[C@]5(C)CC[C@H]6[C@H](C)CC[C@@H]([C@H]3C)[C@@]46OO5)cc2)cc1`, with 734 nM.
Compound `C[C@H]1[C@H](OC(=O)COc2ccc(C(=O)/C=C/c3ccc(Br)cc3)cc2)O[C@@H]2O[C@]3(C)CC[C@H]4[C@H](C)CC[C@@H]1[C@@]24OO3` had an IC50 of 636 nM. This IC50 and that of the compound before are within 1.5-fold of each other.
Compound `C[C@H]1[C@@H](OCCOc2ccc(C(=O)/C=C/c3ccc(Br)cc3)cc2)O[C@@H]2O[C@]3(C)CC[C@H]4[C@H](C)CC[C@@H]1[C@@]24OO3` gave a concentration for half-maximal inhibition (IC50) of 80 nM.

A further experiment deals with HL-60. Nature of the experiment: Induction of apoptosis in human HL60 cells assessed as DNA fragmentation at 0.8 uM after 24 hrs using ethidium bromide staining by DNA gel electrophoresis. The class given is functional, cell-based.
Conditions: not given
The method, boiled down: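 HL-60 cells exposed 24 h. DNA resolved by gel electrophoresis and the fragmented DNA visualized by ethidium bromide staining.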
Take `C[C@H]1[C@@H](OCCOc2ccc(C(=O)/C=C/c3ccc4c(c3)OCO4)cc2)O[C@@H]2O[C@]3(C)CC[C@H]4[C@H](C)CC[C@@H]1[C@@]24OO3`: the outcome was Active.
The same measure, in the same setting: under `C[C@H]1[C@@H](OCCOc2ccc(C(=O)/C=C/c3ccc(Br)cc3)cc2)O[C@@H]2O[C@]3(C)CC[C@H]4[C@H](C)CC[C@@H]1[C@@]24OO3` stands “Active”.

The next experiment has as its system HL-60. Nature of the experiment: Growth inhibition of human HL60 cells at 1 uM after 72 hrs by trypan blue exclusion assay. It is filed as functional, cell-based.
Conditions: not given
As for `C[C@H]1[C@@H](OCCOc2ccc(C(=O)/C=C/c3ccc4c(c3)OCO4)cc2)O[C@@H]2O[C@]3(C)CC[C@H]4[C@H](C)CC[C@@H]1[C@@]24OO3`, the “growth inhibition (GI)” value was “inactive”.
With `C[C@H]1[C@@H](OCCOc2ccc(C(=O)/C=C/c3ccccc3)cc2)O[C@@H]2O[C@]3(C)CC[C@H]4[C@H](C)CC[C@@H]1[C@@]24OO3`, the “growth inhibition (GI)” value is “inactive”.
Same read-out and setting: then `COc1ccc(/C=C/C(=O)c2ccc(OCCO[C@H]3O[C@@H]4O[C@]5(C)CC[C@H]6[C@H](C)CC[C@@H]([C@H]3C)[C@@]46OO5)cc2)cc1OC`, with “inactive”.
On the same count and under the same terms, under `COc1cccc(/C=C/C(=O)c2ccc(OCCO[C@H]3O[C@@H]4C[C@]5(C)CC[C@H]6[C@H](C)CC[C@@H]([C@H]3C)[C@@]46OO5)cc2)c1OC` stands “inactive”; under `C[C@H]1[C@@H](OCCOc2ccc(C(=O)/C=C/c3ccccc3Cl)cc2)O[C@@H]2O[C@]3(C)CC[C@H]4[C@H](C)CC[C@@H]1[C@@]24OO3`, “inactive”.
On the same count and under the same terms, under `C[C@H]1[C@H](OC(=O)COc2ccc(C(=O)/C=C/c3ccc(Cl)cc3)cc2)O[C@@H]2O[C@]3(C)CC[C@H]4[C@H](C)CC[C@@H]1[C@@]24OO3` stands “inactive”.
Turning to `CCOc1ccc(/C=C/C(=O)c2ccc(OCC(=O)O[C@@H]3O[C@@H]4O[C@]5(C)CC[C@H]6[C@H](C)CC[C@@H]([C@H]3C)[C@@]46OO5)cc2)cc1`, the “growth inhibition (GI)” value is “inactive”.
Still for that read-out and setting: then `C[C@H]1[C@H](OC(=O)COc2ccc(C(=O)/C=C/c3ccc(Br)cc3)cc2)O[C@@H]2O[C@]3(C)CC[C@H]4[C@H](C)CC[C@@H]1[C@@]24OO3`, with “inactive”.
Still for that read-out and setting: under `C[C@H]1[C@@H](OCCOc2ccc(C(=O)/C=C/c3ccc(Br)cc3)cc2)O[C@@H]2O[C@]3(C)CC[C@H]4[C@H](C)CC[C@@H]1[C@@]24OO3` stands “inactive”.

In the next experiment the test system is HL-60. Nature of the experiment: Cell cycle arrest in human HL60 cells assessed as accumulation at subG1 phase at 0.8 uM after 24 hrs using propidium iodide staining by flow cytometry. It is filed as functional.
Conditions: not given
The method, boiled down: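 HL-60 cells exposed 24 h; propidium iodide staining, then flow cytometry. The subG1 population is scored as apoptotic cells. Mean ± SD from three independent experiments.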
(Flow cytometry measures light scatter and fluorescence of single cells or particles in a stream.)
`C[C@H]1[C@@H](OCCOc2ccc(C(=O)/C=C/c3ccc4c(c3)OCO4)cc2)O[C@@H]2O[C@]3(C)CC[C@H]4[C@H](C)CC[C@@H]1[C@@]24OO3`: the Activity was 80%.
`C[C@H]1[C@@H](OCCOc2ccc(C(=O)/C=C/c3ccc(Br)cc3)cc2)O[C@@H]2O[C@]3(C)CC[C@H]4[C@H](C)CC[C@@H]1[C@@]24OO3`: the Activity is 80%.

The subject of a further experiment is HL-60. Nature of the experiment: Induction of apoptosis in human HL60 cells assessed as occurrence of nuclear shrinkage, blebbing and apoptotic bodies at 0.2 uM after 24 hrs by acridine orange and ethidium bromide staining. It is filed as functional.
Conditions: not given
The method, boiled down:
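HL-60 cells exposed 12 h and 24 h, stained with acridine orange and ethidium bromide, and viewed by fluorescence microscopy. Cells showing nuclear shrinkage, blebbing or apoptotic bodies were scored apoptotic. Percentage taken from 300 cells counted. Mean ± SD of three independent experiments.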
Take `C[C@H]1[C@@H](OCCOc2ccc(C(=O)/C=C/c3ccc4c(c3)OCO4)cc2)O[C@@H]2O[C@]3(C)CC[C@H]4[C@H](C)CC[C@@H]1[C@@]24OO3`: the Activity is recorded as 50%.
Turning to `C[C@H]1[C@@H](OCCOc2ccc(C(=O)/C=C/c3ccc(Br)cc3)cc2)O[C@@H]2O[C@]3(C)CC[C@H]4[C@H](C)CC[C@@H]1[C@@]24OO3`, the Activity was found to be 50%.

In another experiment the test system is P388. Nature of the experiment: Growth inhibition of mouse P388 cells after 72 hrs by trypan blue exclusion assay. It is filed as functional.
Conditions: not given
Turning to `C[C@H]1[C@@H](OCCOc2ccc(C(=O)/C=C/c3ccc4c(c3)OCO4)cc2)O[C@@H]2O[C@]3(C)CC[C@H]4[C@H](C)CC[C@@H]1[C@@]24OO3`, the IG50 is 0.096 µM.
On to `C[C@H]1[C@@H](OCCOc2ccc(C(=O)/C=C/c3ccc(Br)cc3)cc2)O[C@@H]2O[C@]3(C)CC[C@H]4[C@H](C)CC[C@@H]1[C@@]24OO3`, for which the Activity is 0.098 µM.
